Measurements taken from article PMC6047365 (Biochemistry and Biophysics Reports, 2018).
Where two headings read alike, the source gives them in different places.

Key:
[1] = test system: JEV RNA replication; assay: JEV replicon Firefly luciferase; type: cell-based; settings: Japanese encephalitis virus, 72 h, read-out: EC50 JEV
In short: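 JEV replicon cells (BHKMuarPACLuc rep, maintained with puromycin 10 μg/ml) were seeded at 1×10^5 per well in triplicate. They were treated with several concentrations of test compound for 72 h, then firefly luciferase was measured. Activity was expressed relative to untreated cells (100%), mean±SD of triplicates, and EC50 was derived.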

[2] = test system: DENV RNA replication; assay: DENV/Gaussia luciferase; type: cell-based; settings: Dengue virus, BHK-21, 72 h, read-out: EC50 DENV
In short: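 BHK-21 cells were seeded at 1×10^4 per well in triplicate and transfected with the DENV replicon plasmid DGL2. At 24 h post-transfection they were treated with several concentrations of test compound for 72 h, then Gaussia luciferase was measured. Signal was expressed relative to untreated cells (100%), mean±SD of triplicates, and EC50 was derived.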

[3] = test system: HEV RNA replication; assay: HEV/NanoLuc luciferase; type: cell-based; settings: Hepatitis E virus, PLC-PRF-5, 72 h, read-out: EC50 HEV
In short: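 HEV replicon RNA was electroporated into PLC/PRF/5 cells, which were plated at 2.5×10^4 per well in triplicate. Cells were treated with several concentrations of test compound for 72 h, and NanoLuc was read by Nano-Glo. Signal was taken relative to untreated cells (100%), mean±SD of triplicates, and EC50 was derived.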

[4] = CellTiter 96 AQueous one solution cell proliferation assay; type: cell-based; settings: human, PLC/PRF/5 cells
In short: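 PLC/PRF/5 cells seeded at 2.5×10^4 per well in triplicate and exposed to several concentrations of test compound for 72 h. Viability was read by the CellTiter 96 AQueous one solution assay. Values were taken relative to untreated cells (100%), given as mean±SD of triplicates, and CC50 was derived from the curves.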

[5] = test system: HBV; assay: HBV replication assay; type: cell-based; settings: Hepatitis B virus, HepG2, read-out: EC50 HBV
In short: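 Inoculum was HBV from HepG2.2.15 supernatant, given at 1000 genome equivalents/cell in medium with 4% PEG8000 and 2% DMSO for 24 h. Medium was then replaced and cells were cultured 8 days. Cellular DNA was extracted and HBV DNA quantified by real-time qPCR. Results were taken relative to untreated cells (100%), mean±SD of triplicates.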

[6] = Cell count after trypan blue dye treatment; type: cell-based; settings: human, HepG2/NTCP cells
[7] = test system: HCV RNA replication; settings: read-out: EC50 HCV (HuH-7), HuH-7 cell-derived assays, cited from earlier work
[8] = test system: HuH-7; settings: read-out: CC50 HCV (HuH-7), HuH-7 cell-derived assays, cited from earlier work
[9] = test system: HCV RNA replication; settings: read-out: EC50 HCV (Li23), Li23 cell-derived assays, cited from earlier work
[10] = test system: Li23; settings: read-out: CC50 HCV (Li23), Li23 cell-derived assays, cited from earlier work
[11] = test system: HBV/NL virus entry; assay: HBV/NL reporter assay, entry step; type: cell-based, hepatitis B virus; settings: HBV/NL-infected HepG2/NTCPmyc cells, NL activity
In short: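 Reporter HBV/NL virus came from supernatant of HepG2 cells cotransfected with pUC1.2HBV/NL and pUC1.2HBVΔε. HepG2/NTCPmyc cells were infected at 10–100 genome equivalents with 4% PEG8000 and 2% DMSO overnight, with test compound applied per the entry-step schedule. NanoLuc activity was read with Nano-Glo, relative to untreated cells (100%), mean±SD of triplicates. P was computed vs. untreated.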

[12] = test system: HBV/NL, covalently closed circular DNA formation to translation of viral mRNAs; assay: HBV/NL reporter assay, after entry to translation steps; type: cell-based, hepatitis B virus; settings: HBV/NL-infected HepG2/NTCPmyc cells, NL activity
[13] = compared with N-89; ref [3]; cited from earlier work

For NC(=O)c1ncn([C@@H]2O[C@H](CO)[C@@H](O)[C@H]2O)n1 [RBV, Ribavirin, reference compound], which EC50 [1] is on record?
Its EC50 is 22 µM.

What about the EC50 [2] of the same molecule?
The EC50 was 15 µM.

What about the EC50 [3] of the same molecule?
The EC50 was 19 µM.

And the CC50 at 72 h [4]?
Its CC50 at 72 h is over 100 µM.

And the EC50 [5]?
The EC50 was over 100 µM.

And the CC50 at 9 days [6]?
The CC50 at 9 days was over 100 µM.

What about the EC50 ([7]; ref Mori et al. [16]) of the same molecule?
The EC50 was over 100 µM.

And the CC50 ([8]; ref Mori et al. [16])?
The CC50 was over 100 µM.

What about the EC50 ([9]; ref Mori et al. [16]) of the same molecule?
The EC50 was 8.7 to 15.9 µM.

What about the CC50 ([10]; ref Mori et al. [16]) of the same molecule?
The CC50 was over 100 µM.

Which EC50 [1] does the source give for OCCCCCCC1COOC2(CCCCCCCCCCC2)OOC1 [N-251, 6-(1,2,6,7-tetraoxaspiro[7.11]nonadec-4-yl)hexan-1-ol] here?
The EC50 was 15 µM.

What about the EC50 [2] of the same molecule?
Its EC50 is 6.5 µM.

What about the EC50 [3] of the same molecule?
Its EC50 is 13 µM.

What about the CC50 at 72 h [4] of the same molecule?
The CC50 at 72 h was 56 µM.

What about the EC50 [5] of the same molecule?
Its EC50 is 1.9 µM.

And the CC50 at 9 days [6]?
Its CC50 at 9 days is 16 µM.

And the “Effect on the process of virus entry” value [11]?
Its value is “did not prevent the process of virus entry”.

What about the “Effect on the process of covalently closed circular DNA formation to translation of viral mRNAs” value [12] of the same molecule?
Its value is “not inhibited”.

What about the EC50 ([7]; ref Ueda et al. [4]) of the same molecule?
Its EC50 is 0.14 to 0.98 µM.

What about the CC50 ([8]; ref Ueda et al. [4]) of the same molecule?
The CC50 was 0.49 to 3.8 µM.

What about the EC50 ([9]; ref Ueda et al. [4]) of the same molecule?
The EC50 was 0.059 to 0.29 µM.

What about the CC50 ([10]; ref Ueda et al. [4]) of the same molecule?
Its CC50 is 1.1 to 2.8 µM.

And the Water solubility [13]?
The Water solubility was “higher water solubility than N-89”.
